From ChEMBL document CHEMBL1157588, “Searching for multi-target antipsychotics: Discovery of orally active heterocyclic N-phenylpiperazine ligands of D2-like and 5-HT1A receptors” (Bioorg Med Chem, 2010)
The source made the active and inactive calls. The rule behind the calls is not given here.

Species on record: Rattus norvegicus
Experiment: Selectivity index, ratio of Ki for Wistar rat striatum D2-like receptor to Ki for Wistar rat hippocampus 5HT1A receptor
Type: tissue-based
Conditions: not given

Row | Ratio Ki | Compound
1 | 0.78 | Clc1ccc(-n2cc(CN3CCN(c4ccccc4)CC3)nn2)cc1
2 | 2.05 | Fc1ccc(N2CCN(Cc3cnn(-c4ccc(F)cc4)c3)CC2)cc1
3 | 2.31 | c1ccc(N2CCN(Cc3cnn(-c4ccccc4)c3)CC2)cc1
4 | 1.07 | Fc1ccc(-n2cc(CN3CCN(c4ccccc4)CC3)cn2)cc1
5 | 0.22 | Oc1ccc(N2CCN(Cc3cn(-c4ccc(Cl)cc4)nn3)CC2)cc1
6 | 1.54 | c1ccc(N2CCN(Cc3cn(-c4ccccc4)nn3)CC2)cc1
7 | 1.2 | O=[N+]([O-])c1ccc(-n2cc(CN3CCN(c4ccccc4)CC3)nn2)cc1
8 | 1.32 | Fc1ccc(N2CCN(Cc3cn(-c4ccccc4)nn3)CC2)cc1
9 | 1.21 | Clc1ccc(-n2cc(CN3CCN(c4ccccc4)CC3)cn2)cc1
10 | 9.89 | Clc1ccc(N2CCN(Cc3cnn(-c4ccccc4)c3)CC2)cc1
11 | 4.42 | Fc1ccc(N2CCN(Cc3cnn(-c4ccccc4)c3)CC2)cc1
12 | 0.82 | Fc1ccc(-n2cc(CN3CCN(c4ccccc4)CC3)nn2)cc1

Tested on: Mus musculus
Experiment: Toxicity in CF1 mouse assessed as induction of catalepsy by measuring time spent on elevated wood bar at 15 mg/kg, po after 30 mins (reference value: 1.8 +/- 1.1 sec)
Type: organism-based
Parameters: dose 15 mg/kg, route oral
Conditions: in vivo, 0.5 h

Row | Compound | Time [s]
13 | Fc1ccc(-n2cc(CN3CCN(c4ccccc4)CC3)cn2)cc1 | 7.9
14 | Clc1ccc(-n2cc(CN3CCN(c4ccccc4)CC3)cn2)cc1 | 5.6

Molecular target: not listed separately
Experiment: Displacement of [3H]nemonapride from D2-like receptor in Wistar rat striatum homogenate
Type: tissue-based
Conditions: not given
Outline: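 Rat striatal membranes (50 µg protein) incubated 60 min at 37 °C with 0.1 nM [3H]-nemonapride in 50 mM Tris–HCl pH 7.4 with 120 mM NaCl, 5 mM KCl, 5 mM MgCl2, 1.5 mM CaCl2 and 1 mM EDTA. Nonspecific binding defined by 30 µM (–)sulpiride. Filtration, scintillation counting.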

Row | Ki [nM] | Compound
15 | 950 | Clc1ccc(-n2cc(CN3CCN(c4ccccc4)CC3)nn2)cc1
16 | 480 | Fc1ccc(N2CCN(Cc3cnn(-c4ccc(F)cc4)c3)CC2)cc1
17 | 110 | c1ccc(N2CCN(Cc3cnn(-c4ccccc4)c3)CC2)cc1
18 | 70 | Fc1ccc(-n2cc(CN3CCN(c4ccccc4)CC3)cn2)cc1
19 | 1740 | Oc1ccc(N2CCN(Cc3cn(-c4ccc(Cl)cc4)nn3)CC2)cc1
20 | 730 | c1ccc(N2CCN(Cc3cn(-c4ccccc4)nn3)CC2)cc1
21 | 3340 | O=[N+]([O-])c1ccc(-n2cc(CN3CCN(c4ccccc4)CC3)nn2)cc1
22 | 1980 | Fc1ccc(N2CCN(Cc3cn(-c4ccccc4)nn3)CC2)cc1
23 | 110 | Clc1ccc(-n2cc(CN3CCN(c4ccccc4)CC3)cn2)cc1
24 | 3740 | Clc1ccc(N2CCN(Cc3cnn(-c4ccccc4)c3)CC2)cc1
25 | 510 | Fc1ccc(N2CCN(Cc3cnn(-c4ccccc4)c3)CC2)cc1
26 | 740 | Fc1ccc(-n2cc(CN3CCN(c4ccccc4)CC3)nn2)cc1

Tested on: Mus musculus
Experiment: Toxicity in CF1 mouse assessed as induction of catalepsy by measuring time spent on elevated wood bar at 30 mg/kg, po after 30 mins (reference value: 1.8 +/- 1.1 sec)
Type: organism-based
Parameters: dose 30 mg/kg, route oral
Conditions: in vivo, 0.5 h

Row | Compound | Time [s]
27 | Fc1ccc(-n2cc(CN3CCN(c4ccccc4)CC3)cn2)cc1 | 13.1
28 | Clc1ccc(-n2cc(CN3CCN(c4ccccc4)CC3)cn2)cc1 | 3.9

Tested on: Mus musculus
Experiment: Toxicity in CF1 mouse assessed as induction of catalepsy by measuring time spent on elevated wood bar at 15 mg/kg, po after 60 mins (reference value: 2.7 +/- 2.9 sec)
Type: organism-based
Parameters: dose 15 mg/kg, route oral
Conditions: in vivo, 1 h

Row | Compound | Time [s]
29 | Fc1ccc(-n2cc(CN3CCN(c4ccccc4)CC3)cn2)cc1 | 15.1
30 | Clc1ccc(-n2cc(CN3CCN(c4ccccc4)CC3)cn2)cc1 | 23.6

Species on record: Rattus norvegicus
Experiment: Selectivity index, ratio of Ki for Wistar rat hippocampus 5HT1A receptor to Ki for Wistar rat cortex 5HT2A receptor
Type: tissue-based
Conditions: not given

Row | Ratio Ki | Compound
31 | 0.11 | Clc1ccc(-n2cc(CN3CCN(c4ccccc4)CC3)nn2)cc1
32 | 0.44 | Fc1ccc(N2CCN(Cc3cnn(-c4ccc(F)cc4)c3)CC2)cc1
33 | 0.03 | c1ccc(N2CCN(Cc3cnn(-c4ccccc4)c3)CC2)cc1
34 | 0.07 | Fc1ccc(-n2cc(CN3CCN(c4ccccc4)CC3)cn2)cc1
35 | 0.08 | c1ccc(N2CCN(Cc3cn(-c4ccccc4)nn3)CC2)cc1
36 | 0.45 | Fc1ccc(N2CCN(Cc3cn(-c4ccccc4)nn3)CC2)cc1
37 | 0.04 | Clc1ccc(-n2cc(CN3CCN(c4ccccc4)CC3)cn2)cc1
38 | 0.41 | Clc1ccc(N2CCN(Cc3cnn(-c4ccccc4)c3)CC2)cc1
39 | 0.12 | Fc1ccc(N2CCN(Cc3cnn(-c4ccccc4)c3)CC2)cc1
40 | 0.16 | Fc1ccc(-n2cc(CN3CCN(c4ccccc4)CC3)nn2)cc1

Tested on: Mus musculus
Experiment: Toxicity in CF1 mouse assessed as induction of motor impairment by measuring permanence time at 15 mg/kg, po by rotarod test (reference value: 241.4 +/- 18.0 sec)
Type: organism-based
Parameters: dose 15 mg/kg, route oral
Conditions: in vivo, 0.005 h

Row | Compound | Time [s]
41 | Fc1ccc(-n2cc(CN3CCN(c4ccccc4)CC3)cn2)cc1 | 160.6
42 | Clc1ccc(-n2cc(CN3CCN(c4ccccc4)CC3)cn2)cc1 | 149.3

Species on record: Rattus norvegicus
Experiment: Selectivity index, ratio of Ki for Wistar rat striatum D2-like receptor to Ki for Wistar rat cortex 5HT2A receptor
Conditions: not given

Row | Ratio Ki | Compound
43 | 0.09 | Clc1ccc(-n2cc(CN3CCN(c4ccccc4)CC3)nn2)cc1
44 | 0.91 | Fc1ccc(N2CCN(Cc3cnn(-c4ccc(F)cc4)c3)CC2)cc1
45 | 0.06 | c1ccc(N2CCN(Cc3cnn(-c4ccccc4)c3)CC2)cc1
46 | 0.07 | Fc1ccc(-n2cc(CN3CCN(c4ccccc4)CC3)cn2)cc1
47 | 0.13 | c1ccc(N2CCN(Cc3cn(-c4ccccc4)nn3)CC2)cc1
48 | 0.6 | Fc1ccc(N2CCN(Cc3cn(-c4ccccc4)nn3)CC2)cc1
49 | 0.05 | Clc1ccc(-n2cc(CN3CCN(c4ccccc4)CC3)cn2)cc1
50 | 4.04 | Clc1ccc(N2CCN(Cc3cnn(-c4ccccc4)c3)CC2)cc1
51 | 0.48 | Fc1ccc(N2CCN(Cc3cnn(-c4ccccc4)c3)CC2)cc1
52 | 0.13 | Fc1ccc(-n2cc(CN3CCN(c4ccccc4)CC3)nn2)cc1

Molecular target: 5-hydroxytryptamine receptor 2A (Rattus norvegicus, UniProt P14842)
Sequence (P14842 whole entry): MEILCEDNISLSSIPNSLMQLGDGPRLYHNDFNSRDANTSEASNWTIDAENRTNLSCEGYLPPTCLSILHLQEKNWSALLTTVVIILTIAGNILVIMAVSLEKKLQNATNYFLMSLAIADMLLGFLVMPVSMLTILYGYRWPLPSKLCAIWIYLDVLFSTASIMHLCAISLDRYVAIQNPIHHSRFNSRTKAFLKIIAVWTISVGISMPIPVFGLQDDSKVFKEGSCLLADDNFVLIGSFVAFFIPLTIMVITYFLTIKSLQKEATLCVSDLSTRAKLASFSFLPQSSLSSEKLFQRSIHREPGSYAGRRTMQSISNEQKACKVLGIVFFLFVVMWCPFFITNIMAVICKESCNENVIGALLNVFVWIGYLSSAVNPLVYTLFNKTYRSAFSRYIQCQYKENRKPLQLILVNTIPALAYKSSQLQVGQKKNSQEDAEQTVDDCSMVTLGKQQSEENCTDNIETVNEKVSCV
Experiment: Displacement of [3H]ketanserin from 5HT2A receptor in Wistar rat cortex homogenate
Conditions: not given

Row | Ki [nM] | Compound
53 | 10900 | Clc1ccc(-n2cc(CN3CCN(c4ccccc4)CC3)nn2)cc1
54 | 530 | Fc1ccc(N2CCN(Cc3cnn(-c4ccc(F)cc4)c3)CC2)cc1
55 | 1750 | c1ccc(N2CCN(Cc3cnn(-c4ccccc4)c3)CC2)cc1
56 | 920 | Fc1ccc(-n2cc(CN3CCN(c4ccccc4)CC3)cn2)cc1
57 | > 19200 | Oc1ccc(N2CCN(Cc3cn(-c4ccc(Cl)cc4)nn3)CC2)cc1
58 | 5660 | c1ccc(N2CCN(Cc3cn(-c4ccccc4)nn3)CC2)cc1
59 | > 19200 | O=[N+]([O-])c1ccc(-n2cc(CN3CCN(c4ccccc4)CC3)nn2)cc1
60 | 3320 | Fc1ccc(N2CCN(Cc3cn(-c4ccccc4)nn3)CC2)cc1
61 | 2320 | Clc1ccc(-n2cc(CN3CCN(c4ccccc4)CC3)cn2)cc1
62 | 920 | Clc1ccc(N2CCN(Cc3cnn(-c4ccccc4)c3)CC2)cc1
63 | 1040 | Fc1ccc(N2CCN(Cc3cnn(-c4ccccc4)c3)CC2)cc1
64 | 5620 | Fc1ccc(-n2cc(CN3CCN(c4ccccc4)CC3)nn2)cc1

Tested on: Mus musculus
Experiment: Toxicity in CF1 mouse assessed as induction of catalepsy by measuring time spent on elevated wood bar at 30 mg/kg, po after 60 mins (reference value: 2.7 +/- 2.9 sec)
Type: organism-based
Parameters: dose 30 mg/kg, route oral
Conditions: in vivo, 1 h

Row | Compound | Time [s]
65 | Fc1ccc(-n2cc(CN3CCN(c4ccccc4)CC3)cn2)cc1 | 17.2
66 | Clc1ccc(-n2cc(CN3CCN(c4ccccc4)CC3)cn2)cc1 | 13.4

Tested on: Mus musculus
Experiment: Antipsychotic activity in CF1 mouse assessed as reduction in apomorphine-induced climbing at 15 mg/kg, po
Type: functional, organism-based
Parameters: dose 15 mg/kg
Conditions: not given
Outline: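 Adult male CF1 mice (25–35 g) dosed orally (10 mL/kg), then held 30 min in metal-bar cages before apomorphine 4 mg/kg sc (5 mL/kg) or vehicle. Climbing scored 0–4 at 5, 10, 15, 20, 25 and 30 min after apomorphine; index is the sum of scores per animal. Mean + SEM, n = 08–13, ANOVA with post-hoc test.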

Row | Compound | inhibition
67 | Fc1ccc(N2CCN(Cc3cnn(-c4ccc(F)cc4)c3)CC2)cc1 | inactive
68 | c1ccc(N2CCN(Cc3cnn(-c4ccccc4)c3)CC2)cc1 | inactive
69 | Fc1ccc(-n2cc(CN3CCN(c4ccccc4)CC3)cn2)cc1 | Active
70 | Clc1ccc(-n2cc(CN3CCN(c4ccccc4)CC3)cn2)cc1 | Active
71 | Fc1ccc(N2CCN(Cc3cnn(-c4ccccc4)c3)CC2)cc1 | inactive

Tested on: Mus musculus
Experiment: Toxicity in CF1 mouse assessed as induction of catalepsy by measuring time spent on elevated wood bar at 15 mg/kg, po after 90 mins (reference value: 2.4 +/- 2.6 sec)
Type: organism-based
Parameters: dose 15 mg/kg, route oral
Conditions: in vivo, 1.5 h

Row | Compound | Time [s]
72 | Fc1ccc(-n2cc(CN3CCN(c4ccccc4)CC3)cn2)cc1 | 25.2
73 | Clc1ccc(-n2cc(CN3CCN(c4ccccc4)CC3)cn2)cc1 | 32.2

Tested on: Mus musculus
Experiment: Toxicity in CF1 mouse assessed as induction of catalepsy by measuring time spent on elevated wood bar at 30 mg/kg, po after 90 mins (reference value: 2.4 +/- 2.6 sec)
Type: organism-based
Parameters: dose 30 mg/kg, route oral
Conditions: in vivo, 1.5 h

Row | Compound | Time [s]
74 | Fc1ccc(-n2cc(CN3CCN(c4ccccc4)CC3)cn2)cc1 | 36.6
75 | Clc1ccc(-n2cc(CN3CCN(c4ccccc4)CC3)cn2)cc1 | 10.5

Molecular target: T1, 5-hydroxytryptamine receptor 1A (Rattus norvegicus, UniProt P19327)
T1 sequence (P19327 whole entry): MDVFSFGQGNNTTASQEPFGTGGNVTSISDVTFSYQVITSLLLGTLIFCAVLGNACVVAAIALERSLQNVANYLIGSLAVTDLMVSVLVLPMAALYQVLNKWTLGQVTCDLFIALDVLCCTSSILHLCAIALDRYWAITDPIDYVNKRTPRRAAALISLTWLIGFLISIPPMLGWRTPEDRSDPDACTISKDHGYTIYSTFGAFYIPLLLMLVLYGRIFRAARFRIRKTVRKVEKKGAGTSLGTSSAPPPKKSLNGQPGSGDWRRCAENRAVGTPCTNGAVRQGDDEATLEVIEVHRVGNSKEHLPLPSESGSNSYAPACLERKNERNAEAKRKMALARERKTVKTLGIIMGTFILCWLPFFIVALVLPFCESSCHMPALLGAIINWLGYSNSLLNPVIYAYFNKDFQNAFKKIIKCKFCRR
Experiment: Displacement of [3H]-8-OH-DPAT from 5HT1A receptor in Wistar rat hippocampus homogenate
Type: tissue-based
Conditions: not given
Outline: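 Rat hippocampal membranes (50 µg protein) incubated 15 min at 37 °C with 1 nM [3H]-8-OH-DPAT in 50 mM Tris–HCl pH 7.4 with 1 mM CaCl2, 1 mM MnCl2 and 10 µM pargyline. Nonspecific binding by 10 µM serotonin. Top test concentration 30 or 10 µM.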

Row | Ki [nM] | Compound
76 | 1220 | Clc1ccc(-n2cc(CN3CCN(c4ccccc4)CC3)nn2)cc1
77 | 240 | Fc1ccc(N2CCN(Cc3cnn(-c4ccc(F)cc4)c3)CC2)cc1
78 | 50 | c1ccc(N2CCN(Cc3cnn(-c4ccccc4)c3)CC2)cc1
79 | 60 | Fc1ccc(-n2cc(CN3CCN(c4ccccc4)CC3)cn2)cc1
80 | 7980 | Oc1ccc(N2CCN(Cc3cn(-c4ccc(Cl)cc4)nn3)CC2)cc1
81 | 480 | c1ccc(N2CCN(Cc3cn(-c4ccccc4)nn3)CC2)cc1
82 | 2780 | O=[N+]([O-])c1ccc(-n2cc(CN3CCN(c4ccccc4)CC3)nn2)cc1
83 | 1500 | Fc1ccc(N2CCN(Cc3cn(-c4ccccc4)nn3)CC2)cc1
84 | 90 | Clc1ccc(-n2cc(CN3CCN(c4ccccc4)CC3)cn2)cc1
85 | 380 | Clc1ccc(N2CCN(Cc3cnn(-c4ccccc4)c3)CC2)cc1
86 | 120 | Fc1ccc(N2CCN(Cc3cnn(-c4ccccc4)c3)CC2)cc1
87 | 890 | Fc1ccc(-n2cc(CN3CCN(c4ccccc4)CC3)nn2)cc1
